Rows were chosen to be rich in hits. Some 2.4% of all compounds tested hit in one or more screens of this group.
VIM-2 inhibitor = VIM-2 metallo-beta-lactamase inhibitors, primary screen, biochemical, epi-absorbance readout, Pseudomonas aeruginosa enzyme. 290,000 tested, 0.89% active. purified VIM-2, nitrocefin hydrolysis, epi-absorbance fluorescence. inhibition, % at 5.6 µM. AID 1527, 2009;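 active means inhibition above the mean of all tested compounds plus 3 SD, cutoff set per screening run, cut at about 7.5% in these data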;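 further: red hydrolysis product quenches plate fluorescence so inhibitors raise well fluorescence; 0% = enzyme with DMSO and 100% = DMSO without enzyme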
IMP-1 inh = IMP-1 metallo-beta-lactamase inhibitors, primary screen, biochemical, epi-absorbance readout, Pseudomonas aeruginosa enzyme | purified IMP-1, nitrocefin hydrolysis, epi-absorbance fluorescence | inhibition, % at 5.6 µM | 290,000 tested, 0.45% active;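 active means inhibition above the mean plus 3 SD of all compounds in the same screening run, cut at about 4.5% in these data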;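 further: 0% = IMP-1 with DMSO and 100% = DMSO wells lacking enzyme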
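system = purified recombinant IMP-1 beta-lactamase | amount = 0.2 nM IMP-1, as dispensed | medium = HEPES buffer pH 7.1 with ZnSO4 and Brij 35 | times = 25 °C, 15 min preincubation, 25 min reaction | detection = plate fluorescence quenching by hydrolysis product, ex 480/em 530 nm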
HGIII-sPLA2 inh = human group III sPLA2 inhibitors, primary screen, biochemical, QFRET, BODIPY PC-A2 liposome substrate | QFRET BODIPY PC-A2 liposome hydrolysis, fluorescence | inhibition, % at 12.2 µM | Group 3 secretory phospholipase A2 (Homo sapiens), Q9NZ20 | 370,000 tested, 0.56% active;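 active means inhibition above mean plus 3 SD of compounds lying within the high and low control bounds, cut at about 19% in these data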;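 further: 0% = median of test compound wells and 100% = no enzyme DMSO wells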
Target sequence (Q9NZ20 whole entry, looked up): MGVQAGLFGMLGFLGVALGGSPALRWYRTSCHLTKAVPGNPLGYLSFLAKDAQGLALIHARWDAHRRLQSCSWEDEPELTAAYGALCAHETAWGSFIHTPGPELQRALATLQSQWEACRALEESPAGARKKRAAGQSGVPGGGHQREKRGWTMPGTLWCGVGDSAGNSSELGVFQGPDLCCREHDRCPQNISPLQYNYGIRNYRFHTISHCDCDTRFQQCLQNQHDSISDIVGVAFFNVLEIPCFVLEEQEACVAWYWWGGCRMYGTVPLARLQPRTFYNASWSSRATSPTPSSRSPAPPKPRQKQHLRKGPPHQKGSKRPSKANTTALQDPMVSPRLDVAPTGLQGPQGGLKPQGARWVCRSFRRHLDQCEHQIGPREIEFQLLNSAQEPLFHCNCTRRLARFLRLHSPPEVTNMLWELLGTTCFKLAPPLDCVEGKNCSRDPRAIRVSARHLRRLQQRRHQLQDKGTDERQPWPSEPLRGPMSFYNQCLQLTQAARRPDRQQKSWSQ
M18AAP inhibitor = PfM18AAP inhibitors, malaria aminopeptidase, primary screen, biochemical, QFRET, recombinant enzyme. M18 aspartyl aminopeptidase (Plasmodium falciparum 3D7). H-Glu-NHMec fluorogenic cleavage. inhibition, % at 7.35 µM. 290,000 tested, 1.2% active;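 active means inhibition above the campaign mean inhibition over all tested compounds plus 3 SD, cut at about 28% in these data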;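 further: 0% = plate median of test compound wells and 100% = 2 mM ZnCl2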
* hit, by the source's call; . = no result given.

SMILES | VIM-2 inhibitor | IMP-1 inh | HGIII-sPLA2 inh | M18AAP inhibitor
CC(NC(=O)COC(=O)C1(C)CC1(Cl)Cl)c1ccccc1 (stereo not given) | . | . | -2 | .
CCn1c(=O)n(CC)c2cc(N3CCCC3)c(NC(=O)c3ccc(C)cc3)cc21 | -2 | -2 | 4 | 28*
NC(=O)c1sc2nc(-c3ccco3)ccc2c1N | 11* | 1 | 0 | 13
CCn1c(-c2c(Cl)c(C)nn2C)n[nH]c1=S | 0 | -1 | 9 | 32*
CCn1cc(C(=O)O)c(=O)c2cc(S(=O)(=O)N(C)C)ccc21 | 8.7* | -2 | -3 | 7
O=c1oc2c(O)cccc2cc1-c1nc2ccccc2[nH]1 | 6 | 7.2* | -47 | 7
CCCSCCCNC(=O)Cn1c(=O)c2cccn2c2ccccc21 | -1 | -3 | 1 | 6
COc1ccc(Cc2c(-c3cccc(Cl)c3)nc3ccc(C)cn23)c(C)c1 | . | . | -4 | .
CN1CCN(c2ccc(C(=O)c3ccccc3)cc2[N+](=O)[O-])CC1 | 8.3* | -2 | 0 | 2
COc1ccccc1N1CCN(/N=C/c2ccc(O)c(O)c2)CC1 | -2 | -1 | 3 | 63*
CSc1ccc(CCNC(=O)c2cccc3c2C(=O)N(C2CCCCC2)C3)cc1 | 0 | -2 | . | 1
CCCCCCCCN1C(=O)[C@@H](CC(=O)N2CCC(c3ccccc3)CC2)C[C@@]2(C(=O)OC)C1=C[C@H](COCc1ccccc1)O[C@@H]2C | . | . | -14 | .
CC(C)=NNc1cc([N+](=O)[O-])cc2c1C(=O)N(C)S2=O (stereo not given) | -4 | -5 | -3 | 30*
COc1ccccc1NS(=O)(=O)c1cc(NC(=O)c2cccs2)ccc1N1CCCCC1 | -1 | -3 | -17 | -12
Cc1ccc(/C=C2/SC(=O)NC2=S)o1 | 4 | 5.3* | . | 26
O=C(CCn1nnc(-c2cccs2)n1)NCc1cccs1 | . | . | 2 | .
COC(=O)c1c(C(=O)OC)c2cc(C)ccn2c1Cl | 8.1* | -4 | 2 | -1
O=C(c1cccc([N+](=O)[O-])c1)c1ccc2[nH]c(=O)[nH]c2c1 | 1 | 29* | 0 | 3
CC1CC2C(C(O)CC3(C)C2CCC3(O)C(=O)CO)C2(C)C=CC(=O)C=C12 (stereo not given) | . | . | 10 | .
O=C(NCc1ccc2[nH]c3c(c2c1)CCCC3)c1ccc(S(=O)(=O)N2CCCC2)cc1 | 12* | 0 | -31 | 4
O=C(NC(=S)Nc1ncccn1)c1ccccc1Cl | 0 | -2 | 7 | -1
CCOC(=O)C1CCCN(C(=O)c2cccc(C(F)(F)F)c2)CC1 (stereo not given) | . | . | -1 | .
Cc1ccc(NS(=O)(=O)c2cc([N+](=O)[O-])ccc2NNC(=S)Nc2cccc(Cl)c2)c(C)c1 | -3 | -2 | . | 32*
COc1ccccc1NC(=S)NNC(=O)c1cc(C)n(C)n1 | -6 | -5 | 17 | 12
Cc1ccc(Nc2cc(C)nc3nc(C)nn23)cc1 | 8 | -5 | 4 | -2
SMILES | VIM-2 inhibitor | IMP-1 inh | HGIII-sPLA2 inh | M18AAP inhibitor
CCOc1ccc(-n2c(SCc3nc4ccccc4[nH]3)nnc2-c2cccc(Cl)c2)cc1 | . | . | -6 | .
C[C@@H]1CCN(C2CC2)S(=O)(=O)c2ccc(N3CCC[C@@H]3C)cc2O1 | . | . | -4 | .
CCCCN(CC)S(=O)(=O)N1CCC(C(=O)NCCCN2CCOCC2)CC1 | -1 | 6.6* | -3 | -4
COc1ccc(NC(=O)CCC(=O)c2cccs2)cc1S(=O)(=O)Nc1ccccc1Cl | -2 | 5.2* | -14 | -9
CCn1c(=O)c(C(C)=O)nc2ccccc21 | 0 | 5.9* | 12 | 2
S=c1[nH]nc(-c2ccco2)n1/N=C/c1ccc(Cl)cc1 | -3 | -3 | 15 | 31*
Cc1cccc(C)c1NC(=O)C1c2ccccc2OCC(=O)N1CCCN1CCOCC1 (stereo not given) | . | . | 5 | .
CC(C)(C)c1ccc(C(=O)NNC(=S)NCc2ccco2)cc1 | -4 | -3 | 8 | -2
N#Cc1cc(C(=O)c2ccccc2O)cn(-c2ccc(Cl)cc2)c1=O | 3 | 5.4* | -7 | 13
C=CCn1c(SCC(=O)NCCCC)nc2scc(-c3ccco3)c2c1=O | 2 | 7.9* | -11 | -25
O=C(/C=C/c1ccc(O)c(O)c1)OC(Cc1ccc(O)c(O)c1)C(=O)O (stereo not given) | -2 | -1 | -2 | 89*
O=C(N/N=C\C=C\c1ccc(Br)cc1)c1ccc2c(c1)OCO2 | 0 | 25* | 5 | 0
CCOC(=O)c1c(-c2ccc(OC)cc2)csc1/N=C/C1C(=O)CCCC1=O | 0 | 0 | -1 | 34*
CS/C(N)=N/N=C/c1cc(C)ccc1O | -1 | -1 | 6 | 26
Cc1cccc(CSc2ccc3nnc(-c4ccccn4)n3n2)c1 | 3 | -5 | 5 | 3
Cc1ccc(/C=N\NC(=O)CN2CCN(S(=O)(=O)c3ccc(Br)cc3)CC2)s1 | . | . | -13 | .
COCCC(=O)N1CCC(Oc2ccc(C(=O)N3C[C@@H]4CCC[C@H]3C4)cc2)CC1 | 0 | 5.1* | -4 | 3
O=c1c2[nH]c3ccc(F)cc3c2ncn1CCCn1ccnc1 | 8.0* | 0 | 4 | -14
CNC(=O)c1cc(C(=O)c2ccc(Cl)cc2)c[nH]1 | -2 | -2 | 8 | -7
O=C(COc1ccccc1Cc1ccccc1)NCCCN1CCOCC1 | -3 | -4 | 1 | 1
CC1CN(Cc2c(O)ccc3c(=O)c(-c4ccccc4)coc23)CC(C)O1 (stereo not given) | -1 | -3 | -3 | -1
O=C(O)Cc1ccc(O)c(O)c1 | . | . | 0 | .
COc1ccccc1CC(=O)N1CCN(c2ccccn2)CC1 | -1 | 5.9* | 1 | 4
O=P(O)(Cc1ccccc1)c1ccccc1 | . | . | -2 | .
C/C(=N\O)c1noc(C)c1C(=O)Nc1nccs1 | 12* | 0 | -7 | -7
O=[N+]([O-])c1ccccc1/C=C/CN1CCN(Cc2ccc3c(c2)OCO3)CC1 | -1 | -1 | 8 | -2
CCOC(=O)c1c(NC(=O)c2ccc(S(=O)(=O)N3CCOCC3)cc2)sc2c1CCN(C)C2 | 8.6* | 2 | -19 | -5
COc1ccc(CCN2CC(C(=O)NCCN3CCOC3=O)CCC2=O)cc1 (stereo not given) | -2 | -2 | 3 | -9
Cc1ccc(N2CCCn3c2cc(C)c(C#N)c3=O)cc1Cl | 7.8* | -1 | 11 | 3

From PubChem BioAssay
